Laboratory results reported in ChEMBL document CHEMBL4602608, “Isoquinoline Kelch-like ECH-Associated Protein 1-Nuclear Factor (Erythroid-Derived 2)-like 2 (KEAP1-NRF2) Inhibitors with High Metabolic Stability” (J Med Chem, 2020).

Legend:
Keap1/Nrf2 = Keap1/Nrf2 (Homo sapiens, UniProt Q14145); experiment: Inhibition of Keap1-Nrf2 Interaction (unknown origin) by fluorescence anisotropy; format: protein assay
[1] = Partition coefficient, logD between n-octanol and pH 7.4 buffer by HPLC analysis; format: physicochemical; settings: n-octanol/pH 7.4 buffer
[2] = Half life in human liver microsomes in presence of NADPH by LC-MS/MS analysis; format: ADME, Microsome
[3] = biological target: T1, Keap1/Nrf2 (Homo sapiens) (UniProt Q16236+Q14145); experiment: Inhibition of Keap1-Nrf2 Interaction in human HaCaT cells assessed as increase in NQO1 protein level at 0.25 uM incubated for 16 hrs by Western blot analysis relative to control; format: cell-based
T1 sequence (Q14145 whole entry, looked up): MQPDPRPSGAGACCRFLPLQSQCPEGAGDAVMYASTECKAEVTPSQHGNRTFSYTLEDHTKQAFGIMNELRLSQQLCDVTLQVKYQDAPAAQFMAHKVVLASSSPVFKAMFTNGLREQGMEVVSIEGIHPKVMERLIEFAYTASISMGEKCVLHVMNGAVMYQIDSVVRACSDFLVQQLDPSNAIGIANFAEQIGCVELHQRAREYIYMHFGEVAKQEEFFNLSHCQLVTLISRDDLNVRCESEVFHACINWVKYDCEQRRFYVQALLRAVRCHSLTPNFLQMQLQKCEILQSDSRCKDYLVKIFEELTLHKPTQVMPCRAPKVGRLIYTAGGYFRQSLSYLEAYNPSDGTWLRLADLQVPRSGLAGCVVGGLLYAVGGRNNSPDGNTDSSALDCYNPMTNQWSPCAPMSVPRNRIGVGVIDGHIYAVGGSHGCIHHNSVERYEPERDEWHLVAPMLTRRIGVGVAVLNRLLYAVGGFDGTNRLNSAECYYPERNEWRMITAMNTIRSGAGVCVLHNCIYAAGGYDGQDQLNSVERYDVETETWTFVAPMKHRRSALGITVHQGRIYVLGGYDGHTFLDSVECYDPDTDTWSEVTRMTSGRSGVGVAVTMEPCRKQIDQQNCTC
T1 sequence (Q16236 whole entry, looked up): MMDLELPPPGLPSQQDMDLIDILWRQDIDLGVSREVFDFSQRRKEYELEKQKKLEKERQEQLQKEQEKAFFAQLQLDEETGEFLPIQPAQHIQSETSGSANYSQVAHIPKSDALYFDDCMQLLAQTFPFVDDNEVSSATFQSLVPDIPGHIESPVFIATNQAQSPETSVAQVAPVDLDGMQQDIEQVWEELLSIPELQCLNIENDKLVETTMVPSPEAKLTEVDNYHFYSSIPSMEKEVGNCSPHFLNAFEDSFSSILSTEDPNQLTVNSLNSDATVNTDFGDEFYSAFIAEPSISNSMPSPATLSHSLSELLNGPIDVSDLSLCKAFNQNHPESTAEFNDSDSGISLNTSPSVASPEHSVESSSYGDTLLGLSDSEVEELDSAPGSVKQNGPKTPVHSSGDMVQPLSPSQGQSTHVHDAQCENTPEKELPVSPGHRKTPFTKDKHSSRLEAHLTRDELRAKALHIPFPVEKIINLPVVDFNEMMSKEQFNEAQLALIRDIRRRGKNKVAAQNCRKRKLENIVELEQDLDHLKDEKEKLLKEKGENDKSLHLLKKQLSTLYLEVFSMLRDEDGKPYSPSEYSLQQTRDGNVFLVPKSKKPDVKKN
In short: (§1)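 HaCaT keratinocytes were grown in DMEM with 10% FBS and 1% antibiotics, then treated at 70–80% confluence in complete medium, with DMSO as vehicle. RIPA lysates (~40 μg protein) were run on 10% SDS-PAGE and immunoblotted for NRF2 and NQO1, with β-actin as loading control and chemiluminescent detection. Values are mean fold change versus DMSO from two biological replicates.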

[4] = biological target: T1, Keap1/Nrf2 (Homo sapiens); experiment: Inhibition of Keap1-Nrf2 Interaction in human HaCaT cells assessed as increase in Nrf2 protein level at 0.25 uM incubated for 16 hrs by Western blot analysis relative to control; format: cell-based; in short: as §1

Chain of Keap1/Nrf2 (Q16236 whole entry): as the sequence (Q16236 whole entry, looked up) above
Chain of Keap1/Nrf2 (Q14145 whole entry): as the sequence (Q14145 whole entry, looked up) above

**Q.** With `COc1ccc(S(=O)(=O)N(CC(=O)O)c2ncc(N(CC(=O)O)S(=O)(=O)c3ccc(F)cc3)c3ccccc23)cc1` as the compound, how does the IC50 (Keap1/Nrf2) read?
**A.** Its IC50 is 0.24 µM.

**Q.** And the logD [1]?
**A.** Its logD is -1.8.

**Q.** With `O=C(O)CN(c1cnc(N(CC(=O)O)S(=O)(=O)c2ccc(F)cc2)c2ccccc12)S(=O)(=O)c1ccc(F)cc1` as the compound, how does the IC50 (Keap1/Nrf2) read?
**A.** The IC50 was 0.43 µM.

**Q.** With `COc1ccc(S(=O)(=O)Nc2cnc(N(C(C)C(=O)O)S(=O)(=O)c3ccc(OC)cc3)c3ccccc23)cc1` (stereo not given) as the compound, how does the IC50 (Keap1/Nrf2) read?
**A.** Its IC50 is 2.3 µM.

**Q.** And the logD [1]?
**A.** Its logD is -1.1.

**Q.** With `COc1ccc(S(=O)(=O)N(CC(F)(F)F)c2cnc(N(CC(=O)O)S(=O)(=O)c3ccc(F)cc3)c3ccccc23)cc1` as the compound, how does the IC50 (Keap1/Nrf2) read?
**A.** The IC50 was 0.13 µM.

**Q.** What about the logD [1] of the same compound?
**A.** The logD was 0.6.

**Q.** What about the t1/2 [2] of the same compound?
**A.** Its t1/2 is greater than 3 h.

**Q.** Which results are given for `COc1ccc(S(=O)(=O)N(CC(=O)O)c2cnc(N(CC(=O)O)S(=O)(=O)c3ccc(F)cc3)c3ccccc23)cc1`?
**A.** IC50 (Keap1/Nrf2): 0.28 µM; logD [1]: -1.9

**Q.** For `COc1ccc(S(=O)(=O)N(CC(=O)O)c2ncc(N(CC(F)(F)F)S(=O)(=O)c3ccc(F)cc3)c3ccccc23)cc1`, which IC50 (Keap1/Nrf2) is on record?
**A.** Its IC50 is 0.12 µM.

**Q.** What about the logD [1] of the same compound?
**A.** Its logD is 0.5.

**Q.** What about the t1/2 [2] of the same compound?
**A.** Its t1/2 is greater than 3 h.

**Q.** With `COc1ccc(S(=O)(=O)N(CC(F)(F)F)c2cnc(N(CC(=O)O)S(=O)(=O)c3ccc(OC)cc3)c3ccccc23)cc1` as the compound, how does the logD [1] read?
**A.** Its logD is 0.5.

**Q.** And the t1/2 [2]?
**A.** The t1/2 was 2.27 h.

**Q.** What does the source list for `O=C(O)CN(c1ncc(N(CC(F)(F)F)S(=O)(=O)c2ccc(F)cc2)c2ccccc12)S(=O)(=O)c1ccc(F)cc1`?
**A.** IC50 (Keap1/Nrf2): 0.42 µM; logD [1]: 0.6; t1/2 [2]: > 3 h

**Q.** What does the source list for `COc1ccc(S(=O)(=O)N(CCF)c2cnc(N(CC(=O)O)S(=O)(=O)c3ccc(OC)cc3)c3ccccc23)cc1`?
**A.** IC50 (Keap1/Nrf2): 0.21 µM; logD [1]: -0.1; t1/2 [2]: 0.967 h

**Q.** For `COc1ccc(S(=O)(=O)Nc2ncc(N(CC(=O)O)S(=O)(=O)c3ccc(OC)cc3)c3ccccc23)cc1`, which IC50 (Keap1/Nrf2) is on record?
**A.** The IC50 was 1.1 µM.

**Q.** What about the logD [1] of the same compound?
**A.** Its logD is -0.5.

**Q.** Which IC50 (Keap1/Nrf2) does the source give for `COc1ccc(S(=O)(=O)N(CC(F)F)c2cnc(N(CC(=O)O)S(=O)(=O)c3ccc(OC)cc3)c3ccccc23)cc1` here?
**A.** The IC50 was 0.055 µM.

**Q.** What about the logD [1] of the same compound?
**A.** The logD was 0.2.

**Q.** What about the t1/2 [2] of the same compound?
**A.** Its t1/2 is 1.62 h.

**Q.** Which results are given for `COc1ccc(S(=O)(=O)Nc2cnc(N(CC(=O)O)S(=O)(=O)c3ccc(OC)cc3)c3ccccc23)cc1`?
**A.** IC50 (Keap1/Nrf2): 0.23 µM; t1/2 [2]: 0.617 h

**Q.** What does the source list for `COC(=O)[C@]12CCC(C)(C)C[C@H]1[C@H]1C(=O)C=C3[C@@]4(C)C=C(C#N)C(=O)C(C)(C)[C@@H]4CC[C@@]3(C)[C@]1(C)CC2`?
**A.** fold change (FC) [3]: 1.43; fold change (FC) [4]: 3.34

**Q.** With `O=C(O)CN(c1cnc(N(CC(=O)O)S(=O)(=O)c2ccc(O)cc2)c2ccccc12)S(=O)(=O)c1ccc(O)cc1` as the compound, how does the IC50 (Keap1/Nrf2) read?
**A.** Its IC50 is 0.35 µM.

**Q.** And the t1/2 [2]?
**A.** The t1/2 was 0.05 h.

**Q.** With `COc1ccc(S(=O)(=O)N(C)c2cnc(N(CC(=O)O)S(=O)(=O)c3ccc(OC)cc3)c3ccccc23)cc1` as the compound, how does the IC50 (Keap1/Nrf2) read?
**A.** The IC50 was 1 µM.

**Q.** And the logD [1]?
**A.** Its logD is 0.

**Q.** And the t1/2 [2]?
**A.** The t1/2 was 0.1 h.
